# According to publication PMC2699564 (Journal of medicinal chemistry, 2009):
# What was measured:
# RIF tumors [1] = assay: In vivo biodistribution of ^124I-labeled compounds; parameters: species or system C3H mice; conditions: for tumor uptake compared among compounds 1-3 / tumor uptake: RIF tumor; for tumor uptake compared among compounds 1-3 / liver and spleen uptake compared among compounds 1-3: 24-96 h post injection; for tumor uptake: ^124I-labeled, i.v.; for liver and spleen uptake compared among compounds 1-3: C3H mice
# Outline: (§1)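 ¹²⁴I-labeled test compound (radiochemical purity >95%, in saline with 10% ethanol) given via tail vein at 15–200 μCi; 3–4 mice per compound/time point. Sacrificed at 24, 48, 72 and 96 h. Blood, tumor, heart, liver, spleen, kidney, lung, muscle, gut and stomach removed and weighed. Activity measured by gamma well counter; uptake expressed as %ID/g; mean of 3 or 4 mice.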
# Colon-26 tumors = assay: In vivo biodistribution of ^124I-labeled 1; parameters: species or system BALB/c mice; conditions: for tumor uptake: Colon-26 tumor, ^124I-labeled, i.v.
# Outline: as §1
# RIF tumor = assay: microPET imaging, RUV and relative tumor activity, RIF tumor; type: in vivo
# Colon-26 tumor = assay: microPET imaging, RUV and relative tumor activity, Colon-26 tumor; type: in vivo
# RIF tumors [2] = assay: In vivo PDT efficacy; parameters: species or system C3H mice; conditions: for tumor free mice (tumor cure) / tumor free mice (tumor cure) at day 60: 665 nm, 135 J/cm^2, 75 mW/cm^2 at 24 h post-injection, five mice/group; for toxicity (deaths post PDT): 135 J/cm^2, five mice/group
# Outline: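 Female C3H/HeJ mice received 2×10^5 RIF cells intradermally in HBSS lacking Ca²⁺/Mg²⁺. At 4–5 mm tumors, hair was removed and test compound given i.v. the day before light, at 0.5, 1.0 or 1.5 μmol/kg, five mice/group. At 24 h, mice were restrained unanaesthetised and tumor irradiated with dye laser at 665 nm: 1 cm², 75 mW/cm², 135 J/cm², 30 min. Mice were watched daily for weight loss, scabbing and regrowth; V = (L × W²)/2. Sacrificed at 400 mm³; cured if no regrowth by day 60.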
# RIF cells = assay: In vitro cell uptake by fluorescence, RIF cells; type: cell-based
# Outline: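 RIF cells incubated with test compound; cellular uptake read by fluorescence at 3 and 24 h post-incubation.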
# [3] = system: radiation-induce fibrosarcoma (RIF) cells; assay: In vitro photosensitizing efficacy; type: cell-based; conditions: 24 h incubation, 0.25 μM (Figure 8), light 0-4 J/cm^2, MTT
# Colon-26 cells = assay: In vitro cell uptake, Colon-26 cells; type: cell-based
smiles,measurement,setting,value
"CCC1=C(C)c2cc3[nH]c(cc4nc(c5c6[nH]c(cc1n2)c(C)c6C(=O)C5)[C@@H](CCC(=O)OC)[C@@H]4C)c(C)c3C(C)OCc1cccc([124I])c1 (some centres unmarked) [Compound 1, 3-{1′-(m-iodobenzyloxy)ethyl}pyropheophorbide-a methyl ester]",tumor uptake compared among compounds 1-3,RIF tumors [1],highest tumor uptake value at 24 and 48 hrs time points
same,tumor uptake,RIF tumors [1]; 24 h post injection,4.1 %ID/g
same,tumor uptake,RIF tumors [1]; 48 h post injection,2.1 %ID/g
same,tumor uptake,RIF tumors [1]; 72 h post injection,0.8 %ID/g
same,tumor uptake,RIF tumors [1]; 96 h post injection,0.6 %ID/g
same,tumor uptake in Colo-26 relative to RIF,Colon-26 tumors; 72 h post injection,3 fold
same,tumor uptake in Colo-26 relative to RIF,Colon-26 tumors; 96 h post injection,3 fold
same,tumor uptake,Colon-26 tumors; 24 h post injection,4.6 %ID/g
same,tumor uptake,Colon-26 tumors; 48 h post injection,4.4 %ID/g
same,tumor uptake,Colon-26 tumors; 72 h post injection,2.5 %ID/g
same,tumor uptake,Colon-26 tumors; 96 h post injection,2.0 %ID/g
same,"blood uptake, BALB/c vs C3H mice",Colon-26 tumors; ^124I-labeled 1,slightly higher blood uptake in BALB/c mice than C3H mice
same,"uptake in other organs, BALB/c vs C3H mice",Colon-26 tumors; ^124I-labeled 1,lower uptake in BALB/c mice than the C3H mice
same,relative tumor activity (tumor activity to whole body activity in image),"RIF tumor; RIF tumor, ^124I-1 about constant over three scans in 3 days",~0.035
same,time of best tumor contrast in PET images,"RIF tumor; both tumor models (RIF and Colon-26), post injection",72 h
same,relative tumor activity over time,Colon-26 tumor; 24-96 h,increasing relative quantity of activity in the tumor
same,relative uptake value (RUV) compared with RIF tumor,Colon-26 tumor; after 48 hours of injection,higher RUV values than RIF tumor
same,tumor free mice (tumor cure),RIF tumors [2]; 1.00 μmole/kg i.v.,one out of five mice was tumor free
same,tumor free mice (tumor cure) at day 60,RIF tumors [2]; 1.5 μmol/kg i.v.,four out of five mice were tumor free
"CCC1=C(C)c2cc3[nH]c(cc4nc(c5c6[nH]c(cc1n2)c(C)c6C(=O)C5)[C@@H](CCC(=O)N[C@@H]1[C@@H](O)[C@H](O)[C@@H](CO)O[C@H]1O)[C@@H]4C)c(C)c3C(C)OCc1cccc([124I])c1 (some centres unmarked) [Compound 2, 3-{1′-(m-iodobenzyloxy)ethyl}-17[2]-(2-amino-2-deoxy)glucosamide-pyropheo phorbide-a]",liver and spleen uptake compared among compounds 1-3,RIF tumors [1],lower spleen and liver uptake than 3 but higher than that of 1
same,tumor uptake compared among compounds 1-3,RIF tumors [1],least tumor uptake among all compounds at all time points
same,cell uptake compared to compound 1,RIF cells,higher uptake
same,in vitro PDT efficacy compared to 1,[3],more effective than the corresponding non-carbohydrate analog 1
same,tumor free mice (tumor cure),RIF tumors [2]; 0.50 μmole/kg i.v.,one out of five mice was tumor free
same,tumor free mice (tumor cure),RIF tumors [2]; 1.00 μmole/kg i.v.,two out of five mice were tumor free
same,toxicity (deaths post PDT),RIF tumors [2]; 1.5 μmol/kg i.v.,two mice died within 24 h post PDT
same,tumor free mice (tumor cure) at day 60,RIF tumors [2]; 1.5 μmol/kg i.v.,two out of remaining three mice were tumor free
same,cell uptake compared to compound 1,Colon-26 cells,higher uptake
"CCC1=C(C)c2cc3[nH]c(cc4nc(c5c6[nH]c(cc1n2)c(C)c6C(=O)C5)[C@@H](CCC(=O)N[C@@H]1O[C@H](CO)[C@H](O)[C@H](O)[C@H]1O)[C@@H]4C)c(C)c3C(C)OCc1cccc([124I])c1 (some centres unmarked) [Compound 3, {1′-(m-iodobenzyloxy)ethyl}-17[2]-(1-amino-1-deoxy)galactosamide-pyro pheophorbide-a]",liver and spleen uptake compared among compounds 1-3,RIF tumors [1],considerably higher liver and spleen uptake at all time points
same,tumor uptake compared among compounds 1-3,RIF tumors [1],higher uptake values at the 72 and 96 hrs time points
same,cell uptake compared to compound 1,RIF cells,higher uptake
same,in vitro PDT efficacy compared to 1,[3],more effective than the corresponding non-carbohydrate analog 1
same,toxicity (deaths post PDT),RIF tumors [2]; 1.00 μmole/kg i.v.,all five mice died within 24h post PDT
same,toxicity (deaths post PDT),RIF tumors [2]; 1.5 μmol/kg i.v.,all five mice died within 24 h post light treatment
same,cell uptake compared to compound 1,Colon-26 cells,higher uptake
